Tests used:
Format in all cases: functional
[1] = tested on: Mycobacterium tuberculosis; experiment: Antitubercular activity against Mycobacterium tuberculosis H37Rv T3 nitroreductase mutant
Procedure, shortened: (§1)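 Broth dilution MIC99 against Mtb H37Rv (ATCC 27294) and its H37Rv mutants under aerobic conditions. Compound stocks were made in DMSO at 20 mM.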

[2] = tested on: Mycobacterium tuberculosis; experiment: Antitubercular activity against Mycobacterium tuberculosis H37Rv 5A1 nitroreductase mutant; procedure, shortened: as §1
[3] = tested on: Mycobacterium tuberculosis; experiment: Antitubercular activity against Mycobacterium tuberculosis H37Rv T2 nitroreductase mutant; procedure, shortened: as §1

Measured: MIC

C[C@H]1Oc2nc([N+](=O)[O-])cn2C[C@@H]1OCc1ccc(OC(F)(F)F)cc1
>100 µM: all assays above

C[C@@H]1Oc2nc([N+](=O)[O-])cn2C[C@@H]1OCc1ccc(OC(F)(F)F)cc1
>100 µM: all assays above

O=[N+]([O-])c1cn2c(n1)OC[C@@H](OCc1ccc(OC(F)(F)F)cc1)C2 [PRETOMANID]
>100 µM: all assays above

Source: ChEMBL document CHEMBL1141552, “Synthesis and antitubercular activity of 7-(R)- and 7-(S)-methyl-2-nitro-6-(S)-(4-(trifluoromethoxy)benzyloxy)-6,7-dihydro-5H-imidazo[2,1-b][1,3]oxazines, analogues of PA-824” (Bioorg Med Chem Lett, 2008)
